In brackets after ≈: the same amount, converted by molar mass. Activity calls are given as the source filed them. No rule for the calls is given here.
Key:
Hepatitis B virus [1] = experiment: Binding affinity to HBV dimeric capsid protein C150 mutant expressed in Escherichia coli BL21 (DE3) at 20 uM by Sypro orange staining based RT-PCR analysis
HepG2 = experiment: Cytotoxicity against human HepG2 cells assessed as reduction in cell viability incubated for 2 days prior to compound washout followed by compound redosing and measured after 2 days by XTT assay; format: cell-based; conditions: hepg2, 48 h
Hepatitis B virus [2] = experiment: Antiviral activity against HBV infected in human HepAD38 cells assessed as reduction in total DNA production incubated for 2 days prior to compound washout followed by compound redosing and measured after 2 days by dot-blot analysis; format: functional, organism-based
Outline: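 HepAD38 cells seeded at 3 × 10^4/well in tetracycline medium; next day washed twice with PBS and given tet-free complete medium with 2-fold serial dilutions, 1% final DMSO, replaced with fresh compound medium after 2 days. After 2 more days cells lysed (NP-40), DNA alkali-denatured, dot-blotted, probed with DIG-labelled HBV probe; chemiluminescence densitometry, variable-slope fit; mean ± SD of ≥2 experiments.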

[3] = Thermodynamic aqueous solubility in Dulbecco's phosphate buffered saline using solid sample incubated for 72 hrs under shaking condition by LC-MS/MS analysis; format: physicochemical; conditions: read-out: Therm_solubility
[4] = Stability in Dulbecco's phosphate buffered saline assessed as parent compound remaining at 1 uM after 24 hrs by LC-MS/MS analysis; format: physicochemical; conditions: read-out: Stability
Outline: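 Compound, typically 1 μM final, incubated in DPBS at 37 °C in triplicate; samples at 0, 1, 3, 6, 24 h quenched with 3 volumes acetonitrile containing internal standard; parent measured by LC-MS/MS.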

[5] = Half life in human plasma at 1 uM by LC-MS/MS analysis; format: ADME, cell-free
[6] = Half life in mouse plasma at 1 uM by LC-MS/MS analysis; format: ADME, cell-free
[7] = Protein binding in human plasma at 5 uM incubated for 5 hrs by LC-MS/MS-based equilibrium dialysis method; format: ADME, cell-free
Outline: (§1)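 Equilibrium dialysis in duplicate: compound spiked at 5 μM into normal human or mouse plasma, dialyzed against DPBS 5 h at 37 °C; both chambers sampled and quenched in acetonitrile with internal standard; LC-MS/MS gives percent bound.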

[8] = Protein binding in mouse plasma at 5 uM incubated for 5 hrs by LC-MS/MS-based equilibrium dialysis method; format: ADME, cell-free; outline: as §1
[9] = Intrinsic clearance in human liver microsomes assessed as NADPH-dependent metabolism per mg protein at 1 uM in presence of NADPH by LC-MS/MS analysis; format: ADME, Microsome
[10] = Intrinsic clearance in human liver microsomes assessed as glucuronidation per mg protein at 1 uM in presence of UDPGA by LC-MS/MS analysis; format: ADME, Microsome
Outline: (§2)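 Glucuronidation: typically 1 μM compound with 0.5 mg/mL microsomal protein, alamethicin 50 μg/mg protein, 1 mM MgCl2, 5 mM UDPGA in 0.1 M potassium phosphate pH 7.4, 37 °C; timed aliquots quenched in acetonitrile; LC-MS/MS gives CLint (μl/min/mg protein); triplicate; 7-hydroxycoumarin positive control.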

[11] = Intrinsic clearance in mouse liver microsomes assessed as NADPH-dependent metabolism per mg protein at 1 uM in presence of NADPH by LC-MS/MS analysis; format: ADME, Microsome
[12] = Intrinsic clearance in mouse liver microsomes assessed as glucuronidation per mg protein at 1 uM in presence of UDPGA by LC-MS/MS analysis; format: ADME, Microsome; outline: as §2

Row | SMILES | Activity (Hepatitis B virus [1]) | CC50 (HepG2) [µM] | EC50 (Hepatitis B virus [2]) [µM] | further results
1 | Cc1c(C(=O)Nc2ccc(F)c(F)c2)sc(N)c1C(=O)Nc1ccccc1 | Active | 26 | – | –
2 | Cc1c(C(=O)NCc2ccccc2)sc(N)c1C(N)=O | Active | – | 10 | –
3 | CC(C)Cc1sc(-c2nccs2)nc1C(=O)NCc1ccc(F)cc1 | Active | 29 | 10 | –
4 | Cc1c(C(=O)Nc2ccc(F)c(F)c2)sc(N)c1C#N | Active | > 100 | 10 | –
5 | COc1ccc(CNC(=O)c2c(N)sc(C(=O)Nc3ccccc3)c2C)cc1 | Active | – | > 10 | –
6 | Cc1c(C(=O)Nc2ccccc2)sc(NC(=O)c2cn[nH]c2)c1C(N)=O | Active | > 100 | – | –
7 | Cc1c(C(=O)Nc2ccc(F)c(F)c2)sc(N)c1C(=O)NC1CCCC1 | Active | – | > 10 | –
8 | COc1ccc(NC(=O)c2sc(N)c(C(N)=O)c2C)cc1 | Active | – | 10 | –
9 | Cc1c(C(=O)Nc2ccccc2)sc2[nH]c(-c3ccc(F)c(F)c3)nc(=O)c12 | inactive | – | – | –
10 | Cc1c(C(=O)Nc2ccccc2)sc2[nH]c(CS(=O)(=O)c3ccccc3)nc(=O)c12 | inactive | – | – | –
11 | Cc1c(C(=O)Nc2ccccc2)sc2[nH]c(Cc3ccccc3)nc(=O)c12 | inactive | – | – | –
12 | Cc1ccc(CC(=O)Nc2sc(C(=O)Nc3ccccc3)c(C)c2C(N)=O)cc1F | Active | > 100 | > 10 | –
13 | Cc1c(C(=O)Nc2ccccc2)sc(NC(=O)c2cc(Cl)cc(Cl)c2)c1C(N)=O | Active | 49.5 | – | –
14 | Cc1c(C(=O)Nc2ccccc2)sc(N)c1C(=O)NC1CC1 | inactive | – | > 10 | –
15 | O=C(N/C(C(=O)N1CCCCC1)=C(\Cl)c1ccccc1)c1ccccc1 | Active | 61 | 4.8 | –
16 | CCOC(=O)c1c(N)sc(C(=O)Nc2ccc(F)c(C)c2)c1C | Active | > 100 | – | –
17 | Cc1c(C(=O)Nc2ccccc2)sc(NC(=O)Cc2ccc(F)c(F)c2)c1C(N)=O | Active | > 100 | 10 | –
18 | Cc1nc(=O)c2c(C)c(C(=O)Nc3ccccc3)sc2[nH]1 | inactive | – | – | –
19 | O=C(Nc1ccc(F)c(F)c1)c1cc(S(=O)(=O)NC2CCCC2)ccc1F | Active | 17 | 0.25 | –
20 | Cc1c(C(=O)Nc2ccc(F)c(F)c2)sc(N)c1C(=O)Nc1ccc(F)c(F)c1 | Active | 17 | – | –
21 | Cc1cc(NC(=O)c2sc(N)c(C(=O)Nc3ccc(F)c(C)c3)c2C)ccc1F | inactive | – | – | –
22 | Cc1c(C(=O)Nc2ccc(F)c(C(F)(F)F)c2)sc(N)c1C(N)=O | Active | > 100 | – | –
23 | Cc1c(C(=O)Nc2ccc(C#N)cc2)sc(N)c1C(N)=O | inactive | – | – | –
24 | Cc1ccc(C(=O)Nc2sc(C(=O)Nc3ccccc3)c(C)c2C(N)=O)s1 | Active | > 100 | – | –
25 | NC(=O)c1c(N)sc2c1CCCN2C(=O)c1ccccc1 | inactive | – | – | –
26 | Cc1c(C(=O)Nc2ccccc2)sc(NC(=O)c2csc([N+](=O)[O-])c2)c1C(N)=O | Active | > 100 | – | –

Row | SMILES | Activity (Hepatitis B virus [1]) | CC50 (HepG2) [µM] | EC50 (Hepatitis B virus [2]) [µM] | further results
27 | Cc1c(C(=O)Nc2ccc(C(F)(F)F)cc2)sc(N)c1C(N)=O | inactive | – | – | –
28 | Cc1c(C(=O)Nc2ccccc2)sc(N)c1C(=O)NC1CCCC1 | inactive | – | > 10 | –
29 | Cc1c(C(=O)Nc2ccccc2)sc(-n2cnnn2)c1C(N)=O | inactive | – | – | –
30 | CCOC(=O)c1c(N)sc(C(=O)Nc2ccccc2)c1C | Active | 76 | > 10 | –
31 | CCOC(=O)C1=C(C)NC(c2ncccc2F)=NC1c1ccc(F)cc1Cl (centres undefined) | Active | > 100 | 0.41 | –
32 | Cc1c(C(=O)Nc2ccc(F)c(F)c2)sc(N)c1C(=O)Nc1ccc(Cl)cc1 | Active | – | > 10 | –
33 | Cc1c(C(=O)Nc2ccccc2)sc(N)c1C(=O)Nc1ccc(F)c(F)c1 | Active | 40 | – | –
34 | Cc1c(C(=O)Nc2cc(F)c(F)c(Cl)c2)sc(N)c1C(N)=O | Active | 72 | – | –
35 | Cc1c(C(=O)Nc2ccccc2)sc(N)c1C#N | inactive | – | – | –
36 | Cc1c(C(=O)Nc2ccccc2)sc(N)c1C(=O)Nc1ccccc1 | Active | > 100 | – | –
37 | Cc1c(C(=O)Nc2ccccc2)sc(N)c1C(=O)NC(C)C | inactive | – | > 10 | –
38 | Cc1c(C(=O)Nc2ccccc2)sc(N)c1C(=O)NCc1ccc(C(F)(F)F)cc1 | Active | – | > 10 | –
39 | Cc1cc(NC(=O)c2c(N)sc(C(=O)Nc3ccccc3)c2C)ccc1F | Active | 40 | – | –
40 | NC(=O)c1c(N)sc2c1CCN(C(=O)c1ccccc1)C2 | inactive | – | – | –
41 | Cc1c(C(=O)Nc2ccc(F)c(C#N)c2)sc(N)c1C(N)=O | Active | > 100 | – | solubility thermodynamic at 72 h [3]: 6.7 µM (≈ 2.13 µg/mL); remaining at 24 h, 1 µM [4]: > 90%; t1/2 [5]: > 24 h; t1/2 [6]: > 24 h; PPB [7]: 80%; PPB [8]: 69%; Microsomal intrinsic clearance [9]: 2.4 µL/min; intrinsic clearance (CLint) [10]: 0.1 µL/min; intrinsic clearance per mg protein [11]: 4.2 µL/min; intrinsic clearance (CLint) [12]: 2 µL/min
42 | Cc1cc(NC(=O)c2sc(N)c(C(N)=O)c2C)ccc1Cl | Active | > 100 | 1.7 | –
43 | Cc1c(C(=O)Nc2cc(F)c(F)c(Cl)c2)sc(N)c1C#N | inactive | – | – | –
44 | Cc1c(C(=O)Nc2ccccc2)sc(NC(=O)N2CCOCC2)c1C(N)=O | inactive | – | – | –
45 | Cc1ccc(NC(=O)c2sc(N)c(C(N)=O)c2C)cc1 | inactive | – | > 10 | –
46 | Cc1c(C(=O)Nc2ccc(Cl)c(C(F)(F)F)c2)sc(N)c1C(N)=O | Active | 72 | – | –
47 | Cc1c(C(=O)Nc2ccccc2)sc(NC(=O)c2nccs2)c1C(N)=O | Active | > 100 | – | –
48 | Cc1c(C(=O)Nc2ccc(F)cc2)sc(N)c1C(N)=O | Active | > 100 | – | –
49 | Cc1c(C(=O)Nc2ccccc2)sc(NC(=O)c2ccc(S(C)(=O)=O)cc2)c1C(N)=O | Active | > 100 | – | –
50 | NC(=O)c1c(N)sc2c1CCCC2 | inactive | – | – | –
51 | Cc1c(C(=O)Nc2ccccc2)sc(NC(=O)c2ccsc2)c1C(N)=O | Active | > 100 | – | –
52 | Cc1cc(NC(=O)c2sc(N)c(C#N)c2C)ccc1F | Active | 96 | – | –

— ChEMBL document CHEMBL4411305, “5-Aminothiophene-2,4-dicarboxamide analogues as hepatitis B virus capsid assembly effectors” (Eur J Med Chem, 2019)
